Measurements reported in ChEMBL document CHEMBL1806486, “Discovery and evaluation of 3-phenyl-1H-5-pyrazolylamine-based derivatives as potent, selective and efficacious inhibitors of FMS-like tyrosine kinase-3 (FLT3)” (Bioorg Med Chem, 2011).
Calls of active or inactive are those of the source. The rule behind the calls is not given here.

Columns and labels:
[1] = biological target: T1, Aurora kinase A (Homo sapiens, UniProt O14965); test: Inhibition of recombinant GST-tagged Aurora A expressed in Sf9 insect cells after 90 mins by Kinase-Glo assay
T1 sequence (O14965 whole entry): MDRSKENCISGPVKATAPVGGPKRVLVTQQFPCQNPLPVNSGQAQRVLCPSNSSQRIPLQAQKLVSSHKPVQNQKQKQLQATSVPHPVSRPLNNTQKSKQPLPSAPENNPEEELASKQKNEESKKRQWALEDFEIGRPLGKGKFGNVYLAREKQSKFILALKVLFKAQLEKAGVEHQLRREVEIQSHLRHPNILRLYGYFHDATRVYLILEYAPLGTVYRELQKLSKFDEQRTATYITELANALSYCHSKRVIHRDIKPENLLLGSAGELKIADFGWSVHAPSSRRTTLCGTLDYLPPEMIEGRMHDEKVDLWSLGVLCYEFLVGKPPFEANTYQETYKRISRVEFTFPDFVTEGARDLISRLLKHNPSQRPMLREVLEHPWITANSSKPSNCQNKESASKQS
In short: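 GST-Aurora A kinase domain (S123–S401, 150 ng) from Sf9 cells. Buffer was 50 mM Tris-HCl pH 7.4 with 10 mM NaCl, 10 mM MgCl2, 0.01% BSA and 1 mM DTT. Kinase-Glo Plus was added for 20 min at 25 °C before the luminescence read.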

[2] = biological target: Vascular endothelial growth factor receptor 2 (Homo sapiens, UniProt P35968); test: Inhibition of recombinant GST-tagged VEGFR2 expressed in Sf9 insect cells after 120 mins by Kinase-Glo assay; format: cell-based
[3] = biological target: Vascular endothelial growth factor receptor 1 (Homo sapiens, UniProt P17948); test: Inhibition of recombinant GST-tagged VEGFR1 expressed in Sf9 insect cells after 120 mins by Kinase-Glo assay
In short: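 GST-VEGFR1 (R781–I1338) or GST-VEGFR2 (V789–V1356) kinase domain, 50–100 ng, from Sf9 cells. Read-out was Kinase-Glo Plus luminescence.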

[4] = system: MOLM-13; test: Antiproliferation activity against human MOLM13 cells expressing FLT3 mutation assessed as cell viability after 72 hrs by MTS method; format: functional; details: MOLM-13, 72 h
[5] = biological target: High affinity nerve growth factor receptor (Homo sapiens) (UniProt P04629); test: Inhibition of TRKA at 0.1 uM
[6] = biological target: Proto-oncogene tyrosine-protein kinase receptor Ret (Homo sapiens) (UniProt P07949); test: Inhibition of RET at 0.1 uM
[7] = biological target: Proto-oncogene tyrosine-protein kinase Src (Homo sapiens) (UniProt P12931); test: Inhibition of SRC at 0.1 uM
[8] = biological target: Vascular endothelial growth factor receptor 3 (Homo sapiens) (UniProt P35916); test: Inhibition of VEGFR3 at 0.1 uM
[9] = biological target: Mast/stem cell growth factor receptor Kit (Homo sapiens) (UniProt P10721); test: Inhibition of c-Kit at 0.1 uM
[10] = biological target: Platelet-derived growth factor receptor alpha (Homo sapiens) (UniProt P16234); test: Inhibition of PDGFR alpha at 0.1 uM
[11] = biological target: Macrophage colony-stimulating factor 1 receptor (Homo sapiens) (UniProt P07333); test: Inhibition of CSF1R at 0.1 uM
[12] = system: MV4-11; test: Antiproliferation activity against FLT3/ITD harboring human MV4-11 cells after 72 hrs by MTS method; format: functional; details: MV4-11, 72 h
[13] = Antiproliferation activity against human RS4:11 cells expressing wild type FLT3 after 72 hrs by MTS method; format: functional; details: RS4-11, 72 h
[14] = system: MOLT-4; test: Antiproliferation activity against human MOLT4 after 72 hrs by MTS method; format: functional; details: MOLT-4, 72 h
[15] = system: MOLM-13; test: Antitumor activity against human MOLM13 cells xenografted in iv dosed athymic nu/nu nude mouse assessed as inhibition of tumor growth administered qd for two weeks; format: functional, organism-based
In short: (§1)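 Athymic nu/nu mice (9 weeks old) received 1 × 10^6 MOLM-13 cells s.c. in the left flank. They were randomized at a mean tumor volume of about 200 mm3, with 7–8 per group. Dosing was iv once daily at 10 or 50 mg/kg on days 1–5 and 8–12, in 10% DMSO/20% Cremophor/70% saline. Vehicle controls were dosed the same way. Caliper volume = (width × length²)/2, reported as mean ± SEM.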

[16] = system: MOLM-13; test: Antitumor activity against human MOLM13 cells xenografted in athymic nu/nu nude mouse assessed as inhibition of tumor growth at 10 mg/kg, iv qd administered for 1 to 5 and 8 to 12 days measured during first 5 days of treatment; format: functional, organism-based; set-up: dose 10 mg/kg; in short: as §1
[17] = system: MV4-11; test: Antitumor activity against human MV4-11 cells xenografted in athymic nu/nu nude mouse assessed as inhibition of tumor growth at 50 mg/kg, iv qd for 1 to 5 and 8 to 12 days; format: functional, organism-based; set-up: dose 50 mg/kg
In short: (§2)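 Nude nu/nu mice (9 weeks old) received 1 × 10^6 MV4;11 cells s.c. in the left flank. Treatment began at a mean tumor volume of about 500 mm3, with n = 8 per group. Dosing was iv once daily at 10, 25 or 50 mg/kg on days 1–5 and 8–12, in DMSO/Cremophor/saline vehicle, with vehicle controls. Tumor volume was measured by caliper as (width × length²)/2.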

[18] = Clearance in Sprague-Dawley rat at 5 mg/kg, iv and 20 mg/kg, po; format: ADME, organism-based; details: in vivo
[19] = Volume of distribution at steady state in Sprague-Dawley rat at 5 mg/kg, iv and 20 mg/kg, po; format: ADME, organism-based; details: in vivo, read-out: Vdss
[20] = Half life in Sprague-Dawley rat at 5 mg/kg, iv and 20 mg/kg, po; format: ADME, organism-based; details: in vivo
[21] = system: MOLM-13; test: Antitumor activity against human MOLM13 cells xenografted in athymic nu/nu nude mouse assessed as tumor growth regression at 50 mg/kg, iv qd administered for 1 to 5 and 8 to 12 days; format: functional, organism-based; set-up: dose 50 mg/kg; in short: as §1
[22] = system: MV4-11; test: Antitumor activity against human MV4-11 cells xenografted in athymic nu/nu nude mouse assessed as tumor regrowth at 50 mg/kg, iv qd for 1 to 5 and 8 to 12 days measured after 20 days; format: functional, organism-based; set-up: dose 50 mg/kg; in short: as §2
[23] = system: Mus musculus; test: Toxicity in athymic nu/nu nude mouse harboring xenografted huma MOLM13 cells assessed as reduction of body weight at 50 mg/kg, iv for continuous 5 days; format: organism-based, MOLM-13; set-up: dose 50 mg/kg, route intravenous; scale not given: the % may be the effect or the level left; details: in vivo, 120 h
[24] = system: Mus musculus; test: Toxicity in athymic nu/nu nude mouse harboring xenografted human MV4:11 cells assessed as reduction of body weight at 50 mg/kg, iv for continuous 5 days; format: organism-based; set-up: dose 50 mg/kg, route intravenous; scale not given: the % may be the effect or the level left; details: in vivo, 120 h
[25] = system: Mus musculus; test: Toxicity in normal mouse assessed as reduction of body weight at 50 mg/kg, iv for continuous 5 days; details: in vivo, 120 h

Platelet-derived growth factor receptor alpha (Homo sapiens), sequence (P16234 whole entry): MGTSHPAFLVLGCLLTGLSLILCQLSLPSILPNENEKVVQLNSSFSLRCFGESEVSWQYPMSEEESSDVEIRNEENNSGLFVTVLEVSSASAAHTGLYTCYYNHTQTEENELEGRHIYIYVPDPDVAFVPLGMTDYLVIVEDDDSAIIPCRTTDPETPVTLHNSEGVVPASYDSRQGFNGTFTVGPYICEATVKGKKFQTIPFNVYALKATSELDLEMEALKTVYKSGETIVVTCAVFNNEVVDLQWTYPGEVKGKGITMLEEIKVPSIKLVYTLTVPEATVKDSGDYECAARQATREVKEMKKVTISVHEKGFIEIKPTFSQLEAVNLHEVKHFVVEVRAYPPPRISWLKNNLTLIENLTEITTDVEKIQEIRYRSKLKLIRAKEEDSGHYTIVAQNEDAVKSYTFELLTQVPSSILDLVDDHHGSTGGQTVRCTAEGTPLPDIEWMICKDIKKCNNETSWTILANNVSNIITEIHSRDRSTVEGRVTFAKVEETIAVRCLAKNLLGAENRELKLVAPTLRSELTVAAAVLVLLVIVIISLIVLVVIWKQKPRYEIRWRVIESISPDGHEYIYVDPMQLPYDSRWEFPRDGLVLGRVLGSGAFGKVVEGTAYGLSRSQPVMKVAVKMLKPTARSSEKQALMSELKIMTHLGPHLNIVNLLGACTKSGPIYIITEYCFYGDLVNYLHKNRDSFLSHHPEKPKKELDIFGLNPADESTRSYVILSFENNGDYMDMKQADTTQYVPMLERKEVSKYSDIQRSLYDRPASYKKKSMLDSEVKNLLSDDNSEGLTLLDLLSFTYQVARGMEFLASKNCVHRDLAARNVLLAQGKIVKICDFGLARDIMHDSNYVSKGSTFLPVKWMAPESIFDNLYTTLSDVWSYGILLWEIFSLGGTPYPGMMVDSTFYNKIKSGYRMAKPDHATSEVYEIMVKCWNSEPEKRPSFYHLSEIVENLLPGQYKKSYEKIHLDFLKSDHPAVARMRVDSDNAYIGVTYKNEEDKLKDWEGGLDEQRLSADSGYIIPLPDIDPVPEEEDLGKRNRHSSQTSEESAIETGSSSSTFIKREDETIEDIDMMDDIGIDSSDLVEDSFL
Proto-oncogene tyrosine-protein kinase Src (Homo sapiens), sequence (P12931 2-536 limits assumed): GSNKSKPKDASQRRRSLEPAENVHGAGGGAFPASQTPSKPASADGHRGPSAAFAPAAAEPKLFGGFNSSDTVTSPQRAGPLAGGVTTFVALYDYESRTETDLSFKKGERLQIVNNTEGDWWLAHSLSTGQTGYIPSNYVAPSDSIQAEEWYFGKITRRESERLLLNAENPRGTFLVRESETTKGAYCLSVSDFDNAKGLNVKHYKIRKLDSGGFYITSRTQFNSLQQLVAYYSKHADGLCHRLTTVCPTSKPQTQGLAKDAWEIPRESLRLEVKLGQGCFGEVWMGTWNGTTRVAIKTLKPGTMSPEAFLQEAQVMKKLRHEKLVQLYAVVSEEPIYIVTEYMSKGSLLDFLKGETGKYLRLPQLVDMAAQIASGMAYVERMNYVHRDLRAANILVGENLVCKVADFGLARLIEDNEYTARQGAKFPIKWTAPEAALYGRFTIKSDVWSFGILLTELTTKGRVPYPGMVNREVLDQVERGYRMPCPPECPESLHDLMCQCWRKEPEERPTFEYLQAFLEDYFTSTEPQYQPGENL
High affinity nerve growth factor receptor (Homo sapiens), sequence (P04629 33-796 limits assumed): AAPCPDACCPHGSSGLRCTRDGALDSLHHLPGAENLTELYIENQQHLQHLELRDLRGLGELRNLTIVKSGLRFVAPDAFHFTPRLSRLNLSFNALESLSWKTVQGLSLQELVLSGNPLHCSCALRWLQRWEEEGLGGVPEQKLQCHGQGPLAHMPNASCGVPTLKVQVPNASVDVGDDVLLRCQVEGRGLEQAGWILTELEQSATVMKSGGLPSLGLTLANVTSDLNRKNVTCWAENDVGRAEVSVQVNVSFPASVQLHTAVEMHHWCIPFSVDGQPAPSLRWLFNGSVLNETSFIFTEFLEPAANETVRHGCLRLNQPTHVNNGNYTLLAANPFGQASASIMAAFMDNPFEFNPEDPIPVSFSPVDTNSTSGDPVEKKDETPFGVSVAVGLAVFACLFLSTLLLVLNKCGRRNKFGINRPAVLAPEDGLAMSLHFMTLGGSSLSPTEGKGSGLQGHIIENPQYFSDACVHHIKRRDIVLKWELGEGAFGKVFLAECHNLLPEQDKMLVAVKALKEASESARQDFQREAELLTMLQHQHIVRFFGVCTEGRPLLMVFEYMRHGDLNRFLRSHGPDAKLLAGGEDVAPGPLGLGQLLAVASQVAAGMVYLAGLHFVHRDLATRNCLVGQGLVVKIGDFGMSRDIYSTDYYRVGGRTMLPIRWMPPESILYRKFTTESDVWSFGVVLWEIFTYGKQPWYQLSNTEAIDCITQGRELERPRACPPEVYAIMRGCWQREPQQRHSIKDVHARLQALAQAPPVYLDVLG
Vascular endothelial growth factor receptor 2, sequence (P35968 whole entry): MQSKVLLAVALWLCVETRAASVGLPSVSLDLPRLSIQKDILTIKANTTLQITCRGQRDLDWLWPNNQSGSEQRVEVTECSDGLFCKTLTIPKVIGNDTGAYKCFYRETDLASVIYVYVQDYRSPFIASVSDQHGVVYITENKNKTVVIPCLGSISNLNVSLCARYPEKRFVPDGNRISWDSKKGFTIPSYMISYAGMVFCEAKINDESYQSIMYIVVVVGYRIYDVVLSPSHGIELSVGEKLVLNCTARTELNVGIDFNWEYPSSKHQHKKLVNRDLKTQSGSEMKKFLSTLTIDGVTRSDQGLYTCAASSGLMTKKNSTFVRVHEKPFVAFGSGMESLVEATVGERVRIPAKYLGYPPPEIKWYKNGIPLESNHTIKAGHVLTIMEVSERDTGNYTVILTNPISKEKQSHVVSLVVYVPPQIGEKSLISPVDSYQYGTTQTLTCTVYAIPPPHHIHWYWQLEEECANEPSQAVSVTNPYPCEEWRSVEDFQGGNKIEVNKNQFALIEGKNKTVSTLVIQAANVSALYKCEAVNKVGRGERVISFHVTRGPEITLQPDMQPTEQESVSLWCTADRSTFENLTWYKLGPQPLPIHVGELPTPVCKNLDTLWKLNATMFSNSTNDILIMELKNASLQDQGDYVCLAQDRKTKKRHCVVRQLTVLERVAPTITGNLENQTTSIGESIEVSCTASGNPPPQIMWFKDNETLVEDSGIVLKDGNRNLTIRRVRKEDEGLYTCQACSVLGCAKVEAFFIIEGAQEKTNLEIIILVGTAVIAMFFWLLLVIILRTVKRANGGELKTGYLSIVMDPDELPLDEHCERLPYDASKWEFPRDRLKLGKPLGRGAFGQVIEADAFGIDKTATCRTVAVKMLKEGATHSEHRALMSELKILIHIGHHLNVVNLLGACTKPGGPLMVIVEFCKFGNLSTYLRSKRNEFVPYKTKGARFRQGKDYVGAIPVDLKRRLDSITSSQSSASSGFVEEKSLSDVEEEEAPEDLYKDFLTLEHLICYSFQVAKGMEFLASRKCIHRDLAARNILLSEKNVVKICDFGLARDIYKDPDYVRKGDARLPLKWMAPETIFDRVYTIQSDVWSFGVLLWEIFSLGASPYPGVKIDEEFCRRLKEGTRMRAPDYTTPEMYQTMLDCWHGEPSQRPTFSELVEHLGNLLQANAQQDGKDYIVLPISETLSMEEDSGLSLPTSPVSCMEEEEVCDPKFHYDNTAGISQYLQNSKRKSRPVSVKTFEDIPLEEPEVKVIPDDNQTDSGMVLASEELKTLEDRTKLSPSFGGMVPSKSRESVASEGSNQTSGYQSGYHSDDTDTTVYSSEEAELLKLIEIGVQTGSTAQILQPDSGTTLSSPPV
Macrophage colony-stimulating factor 1 receptor (Homo sapiens), sequence (P07333 whole entry): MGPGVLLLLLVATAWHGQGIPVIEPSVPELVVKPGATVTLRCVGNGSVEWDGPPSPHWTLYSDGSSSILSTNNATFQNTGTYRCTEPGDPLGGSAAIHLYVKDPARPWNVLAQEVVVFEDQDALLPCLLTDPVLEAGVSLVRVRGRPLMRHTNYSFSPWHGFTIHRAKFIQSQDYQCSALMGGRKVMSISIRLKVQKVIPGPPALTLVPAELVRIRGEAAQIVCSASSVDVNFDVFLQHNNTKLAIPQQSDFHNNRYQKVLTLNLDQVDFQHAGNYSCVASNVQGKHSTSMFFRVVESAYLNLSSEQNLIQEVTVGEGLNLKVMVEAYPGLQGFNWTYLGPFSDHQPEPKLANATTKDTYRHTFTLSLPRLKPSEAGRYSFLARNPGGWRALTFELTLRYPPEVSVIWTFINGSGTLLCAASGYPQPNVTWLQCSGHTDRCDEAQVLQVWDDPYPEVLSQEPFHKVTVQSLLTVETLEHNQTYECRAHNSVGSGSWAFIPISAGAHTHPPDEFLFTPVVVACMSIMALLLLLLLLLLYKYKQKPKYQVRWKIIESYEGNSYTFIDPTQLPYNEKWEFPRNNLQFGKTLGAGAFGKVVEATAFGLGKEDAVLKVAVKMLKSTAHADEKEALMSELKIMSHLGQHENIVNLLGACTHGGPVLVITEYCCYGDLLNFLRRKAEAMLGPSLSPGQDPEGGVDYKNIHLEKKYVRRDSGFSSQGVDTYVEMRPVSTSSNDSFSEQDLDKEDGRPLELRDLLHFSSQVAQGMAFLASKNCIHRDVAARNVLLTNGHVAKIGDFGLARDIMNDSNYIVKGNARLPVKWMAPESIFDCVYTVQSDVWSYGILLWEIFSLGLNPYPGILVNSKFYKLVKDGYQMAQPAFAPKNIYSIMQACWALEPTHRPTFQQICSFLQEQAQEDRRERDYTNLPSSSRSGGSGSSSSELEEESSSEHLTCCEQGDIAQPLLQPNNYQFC

Compound: Cc1nc(Nc2cc(-c3cccc(NS(=O)(=O)c4ccccc4)c3)n[nH]2)cc(N2CCN(C)CC2)n1
- IC50 [1]: 290 nM
- IC50 [2]: 290 nM
- IC50 [3]: 310 nM
- GI50 [4]: 21 nM
- inhibition [5]: 96%
- inhibition [6]: 71%
- inhibition [7]: 44%
- inhibition [8]: 31%
- inhibition [9]: 27%
- inhibition [10]: 24%
- inhibition [11]: 16%
- GI50 [12]: 27 nM
- GI50 [13]: 10000 nM
- GI50 [14]: 7400 nM
- Activity [15]: Dose-dependent effect
- Activity [16]: Active
- Activity [17]: Active
- clearance [18]: 57.4 mL/min/kg
- Vd [19]: 6.6 L/kg
- half-life [20]: 4.2 h
- Activity [21]: Active
- Activity [22]: inactive
- Activity [23]: < 3%
- Activity [24]: < 3%
- Activity [25]: Non-toxic
